What all share (type): protein assay
The target of assay [1] is T1, Carbonic anhydrase (Bos taurus) (UniProt P00921+Q95323+P18915+Q3SZX4). The experiment in a line: Evaluated for the inhibition of carbonic anhydrase enzyme at 0.2 g/L concentration. The method in brief: (§1)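 Potentiometric CO2-evolution assay tracked with a pCO2 electrode, 25 ± 0.1 °C, constant stirring, pH 7.0 (0.1 M phosphate buffer), 60 min. NaHCO3 aliquots (0.1 and 5.0 mL) were added to 30 mL buffer at min 2 and 14. CA solution (1.0 mL) was added just before the second bicarbonate addition. Inhibitor was present in the buffer from the assay start.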

The target of assay [2] is T1, Carbonic anhydrase (Bos taurus). The experiment in a line: Compound was evaluated for the inhibition of carbonic anhydrase enzyme at 2.0 g/L concentration; a=No inhibition detected. The method in brief:
as §1

Assay [3] has the same target. The experiment in a line: Compound was evaluated for the inhibition of carbonic anhydrase enzyme at 0.5 g/L concentration; a=No inhibition detected. In a few lines:
as §1

Assay [4] has the same target. The experiment in a line: Compound was evaluated for the inhibition of carbonic anhydrase enzyme at 1.5 g/L concentration; a=No inhibition detected. The method in brief:
as §1

Assay [5] shares this target. The experiment in a line: Compound was evaluated for the inhibition of carbonic anhydrase enzyme at 1.0 g/L concentration; a=No inhibition detected. The method in brief:
as §1

The target is the same in assay [6]. The experiment in a line: Compound was evaluated for the inhibition of carbonic anhydrase enzyme at 0.2 g/L concentration; a=No inhibition detected. The method in brief: as §1

The structures appear in SMILES notation. The source made the active and inactive calls. No cut-off for these calls is given here.

In the case of `C=CCN1CCN(C(=O)c2cc(S(N)(=O)=O)ccc2OC)CC1`, in assay [1], the inhibition (as a rule, the share of the control response that was lost under treatment) turned out to be 36.4%. Same read-out and setting: the figure for `COc1ccc(CN2CCN(C(=O)c3cc(S(N)(=O)=O)ccc3OC)CC2)cc1` is 63.6%; for `COc1ccc(S(N)(=O)=O)cc1C(=O)N1CCN(CC2CCCCC2)CC1` it is 51.5%; for `COc1ccc(S(N)(=O)=O)cc1CN1CCN(Cc2ccccc2)CC1` it is 37.9%.

`COc1ccc(S(N)(=O)=O)cc1C(=O)NCCN1CCCCC1` returned an inhibition in assay [1] of 39.4%. Turning to `NS(=O)(=O)c1nc(C(=O)N2CCN(Cc3ccccc3)CC2)c[nH]1`, the inhibition in assay [1] came to 68.9%. On to `CC[C@H](C)COc1ccc(S(N)(=O)=O)cc1C(=O)NC[C@H]1CCCN1CC`, for which the inhibition in assay [1] stood at 41.7%. The same measure, in the same setting: under `CCN1CCCC1CN(C)C(=O)c1cc(S(N)(=O)=O)ccc1OC` (stereo not given) stands 39.4%. `COc1ccc(S(N)(=O)=O)cc1C(=O)N1CCN(CC(C)C)CC1`: in assay [1], the inhibition came out at 36.4%. Regarding `COc1ccc(S(N)(=O)=O)cc1C(=O)N1CCN(Cc2ccc(S(N)(=O)=O)cc2)CC1`, in assay [1], the inhibition was determined as 70.5%.

`COc1ccc(S(N)(=O)=O)cc1C(=O)N1CCN(CC(=O)N2CCCC2)CC1` yielded an inhibition in assay [1] of 45.5%.

The molecule `COc1ccc(S(N)(=O)=O)cc1C(=O)N1CCN2CCCC2C1` (stereo not given) registered an inhibition in assay [1] of 46.2%. Molecule `COc1cccc(CN2CCN(C(=O)c3cc(S(N)(=O)=O)ccc3OC)CC2)c1` returned an inhibition in assay [1] of 66.7%. Molecule `COc1ccc(S(N)(=O)=O)cc1C(=O)N1CCN(Cc2cc(OC)c(OC)c(OC)c2)CC1` returned an inhibition in assay [1] of 61.4%. For `CCN1CCC[C@H]1CNC(=O)c1c(OC)c(Br)cc(Br)c1OC`, the inhibition result in assay [2], in assay [3], in assay [4], in assay [5] and in assay [6] was “No inhibition” in each case. For the molecule `CCN1CCCC1CNC(=O)c1cc(S(=O)(=O)CC)ccc1OC` (stereo not given), the inhibition result in assay [2], in assay [3], in assay [4], in assay [5] and in assay [6] was “inactive” in each case. With `COc1ccc(S(N)(=O)=O)cc1C(=O)N1CCN(CC(=O)NC(C)C)CC1`, the inhibition in assay [1] was 54.6%.

In assay [1], `CCC(C)CN1CCN(C(=O)c2cc(S(N)(=O)=O)ccc2OC)CC1` (stereo not given) showed an inhibition of 46.2%. In assay [1], `COc1ccc(S(N)(=O)=O)cc1C(=O)N1CCNCC1` displayed an inhibition of 30.3%. Turning to `CC[C@H](C)COc1ccc(S(N)(=O)=O)cc1C(=O)NC[C@@H]1CCCN1CC`, the inhibition in assay [1] stood at 42.4%. Same read-out and setting: the figure for `COc1ccc(S(N)(=O)=O)cc1C(=O)NCCCN1CCOCC1` is 45.5%; for `COc1ccc(S(N)(=O)=O)cc1C(=O)N1CCN(Cc2ccccc2)CC1` it is 58.3%.

(Values after ChEMBL document CHEMBL1123218, “Synthesis and inhibitory activity on carbonic anhydrase of some new sulpiride analogues studied by means of a new method” (J Med Chem, 1986).)
